Assay results published in paper PMC12062833 (RSC Medicinal Chemistry, 2025).
≈ marks a conversion by molar mass, not a printed value. Entries after “also recorded” stand apart in the source; their conditions may differ.

How the values were obtained:
[1] = test system: LN-229 glioblastoma cells; assay: Antiproliferative assay; type: cell-based; conditions: Homo sapiens, LN-229, 72 h, read-out: IC50 LN-229
Method in brief: (§1)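 Adherent lines were seeded at 500 (Capan-1), 1000 (LN-229, HCT-116) or 1500 (NCI-H460) cells/well and dosed after overnight incubation. Suspension lines were seeded at 2500 (HL-60, K-562, Z-138) or 5500 (DND-41) cells/well directly onto compound. Seven 5-fold concentrations ran from 100 to 0.006 μM for 72 h. Viability was read as MTS absorbance at 490 nm after 3 h, and IC50 was derived from OD values. Two independent experiments.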

[2] = test system: Capan-1 pancreatic adenocarcinoma cells; assay: Antiproliferative assay; type: cell-based; conditions: Homo sapiens, CAPAN-1, 72 h, read-out: IC50 Capan-1
Method in brief: as §1

[3] = test system: HCT-116 colon carcinoma cells; assay: Antiproliferative assay; type: cell-based; conditions: Homo sapiens, HCT-116, 72 h, read-out: IC50 HCT-116
Method in brief: as §1

[4] = test system: NCI-H460 non-small cell lung cancer cells; assay: Antiproliferative assay; type: cell-based; conditions: Homo sapiens, NCI-H460, 72 h, read-out: IC50 NCI-H460
Method in brief: as §1

[5] = test system: HL-60 acute myeloid leukemia cells; assay: Antiproliferative assay; type: cell-based; conditions: Homo sapiens, HL-60, 72 h, read-out: IC50 HL-60
Method in brief: as §1

[6] = test system: K-562 chronic myeloid leukemia cells; assay: Antiproliferative assay; type: cell-based; conditions: Homo sapiens, K562, 72 h, read-out: IC50 K-562
Method in brief: as §1

[7] = test system: Escherichia coli (ATCC 25922); assay: Antibacterial MIC, macrodilution method, E. coli; type: cell-based; conditions: ATCC25922, read-out: MIC E. coli
Method in brief: (§2)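 CLSI M07-A9 tube macrodilution. Strains were grown overnight on nutrient agar at 37 °C, and colonies were suspended in Mueller-Hinton broth. Inoculum was 1 × 10^6 per mL (5 × 10^5 per mL in test). DMSO stock was 5120 μg/mL. Final concentrations were 256 to […] in 2 mL. Tubes were incubated at 37 °C for 16–20 h. Controls were inoculum with and without 1% DMSO, and broth alone.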

[8] = test system: Pseudomonas aeruginosa (ATCC 9027); assay: Antibacterial MIC, macrodilution method, P. aeruginosa; type: cell-based; conditions: ATCC9027, read-out: MIC P. aeruginosa
Method in brief: as §2

[9] = test system: Klebsiella pneumoniae (ATCC 27736); assay: Antibacterial MIC, macrodilution method, K. pneumoniae; type: cell-based; conditions: ATCC27736, read-out: MIC K. pneumoniae
Method in brief: as §2

[10] = test system: Staphylococcus aureus (ATCC 25923); assay: Antibacterial MIC, macrodilution method, S. aureus; type: cell-based; conditions: ATCC25923, read-out: MIC S. aureus
Method in brief: as §2

[11] = test system: eight human tumor cell lines; assay: Antiproliferative assay, span over the panel of tumor cell lines; type: cell-based; conditions: 72 h, read-out: IC50 range across tested tumor cell lines
Method in brief: as §1

[12] = test system: Enterococcus faecalis (ATCC 29212); assay: Antibacterial MIC, macrodilution method, E. faecalis; type: cell-based; conditions: MHB, 37 °C
salmon sperm DNA = assay: Fluorescent intercalator displacement; type: binding; conditions: tested at 250, 100 and 40 μM; result in words
Method in brief: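 Competitive fluorescence-polarization displacement. Acridine orange (50 nM) and salmon sperm DNA (6 μg/mL) were mixed with test compound at 250, 100 or 40 μM in HEN buffer (10 mM HEPES pH 7.5, 1 mM EDTA, 100 mM NaCl). Mixtures stood 20 min in the dark. mP was normalized to the DMSO control, with mitoxantrone (10 μM) as positive control.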

PBMC from healthy donors = assay: Cytotoxicity test on normal peripheral blood mononuclear cells; type: cell-based, human; conditions: PBMC of two healthy donors, 72 h, result in words
[13] = test system: Z-138 non-Hodgkin's lymphoma cells; assay: Antiproliferative assay; type: cell-based, human; conditions: read-out: IC50 Z-138; 72 h incubation, two independent experiments
Method in brief: as §1

Row | SMILES | IC50 [1] [µM] | IC50 [2] [µM] | IC50 [3] [µM] | IC50 [4] [µM] | IC50 [5] [µM] | IC50 [6] [µM] | MIC [7] [µg/mL] | MIC [8] [µg/mL] | MIC [9] [µg/mL] | MIC [10] [µg/mL] | IC50 [11] [µM] | MIC E. faecalis [12] [µg/mL] | DNA intercalation (acridine orange displacement, fluorescence polarization) (salmon sperm DNA) | IC50 [13] [µM] | Impact on viability of normal PBMC (MTS) (PBMC from healthy donors; 100 to 0.006 μM) | Dead and apoptotic PBMC (propidium iodide, caspase 3/7, IncuCyte) (PBMC from healthy donors)
1 | c1ccc2[nH]c(-c3ccc(OCCN4CCOCC4)cc3)nc2c1 [Compound 13, 4-(2-(4-(1H-Benzo[d]imidazol-2-yl)phenoxy)ethyl)morpholine] | > 100 | 42.1 ± 3.7 | > 100 | > 100 | 54.2 ± 4.1 | 79.8 ± 1.3 | > 256 | > 256 | > 256 | > 256 | 37.3 to 79.8 | – | – | – | – | –
2 | Clc1ccc2nc(-c3ccc(OCCN4CCOCC4)cc3)[nH]c2c1 [Compound 16, 4-(2-(4-(6-Chloro-1H-benzo[d]imidazol-2-yl)phenoxy)ethyl)morpholine] | > 100 | 45 ± 5.1 | > 100 | > 100 | 51.6 ± 1.5 | 37.3 ± 3.9 | 256 (≈ 715 µM) | > 256 | > 256 | 64 (≈ 179 µM) | 37.3 to 79.8 | 0.25 (≈ 0.699 µM) | – | – | – | –
3 | O=C(COc1ccc(-c2nc3ccc(Cl)cc3[nH]2)cc1)N1CCOCC1 [Compound 17, 2-(4-(6-Chloro-1H-benzo[d]imidazol-2-yl)phenoxy)-1-morpholinoethan-1-one] | > 100 | 28.5 ± 4.4 | > 100 | > 100 | > 100 | > 100 | > 256 | > 256 | > 256 | > 256 | – | 0.5 (≈ 1.34 µM) | – | – | – | –
4 | Fc1ccc2nc(-c3ccc(OCCN4CCOCC4)cc3)[nH]c2c1 [Compound 19, 4-(2-(4-(6-Fluoro-1H-benzo[d]imidazol-2-yl)phenoxy)ethyl)morpholine] | > 100 | ≥ 69.1 | > 100 | > 100 | > 100 | > 100 | – | – | – | – | 37.3 to 79.8 | – | – | – | – | –
5 | CCN(CC)CCOc1ccc(-c2nc3ccc(Cl)cc3[nH]2)cc1F [Compound 23, 2-(4-(6-Chloro-1H-benzo[d]imidazol-2-yl)-2-fluorophenoxy)-N,N-diethylethan-1-amine] | 5 ± 1.3 | 2.2 ± 0.5 | 9.4 ± 1.2 | 2.3 ± 0.8 | 4.4 ± 0.5 | 2 ± 0.7 | 256 (≈ 707 µM) | > 256 | > 256 | 256 (≈ 707 µM) | 2 to 9.4 | – | scored best in the binding assay | – | Only at the highest tested concentration (100 μM), there was an impact on the viability of these normal cells | caused apoptosis in normal cells only at the highest applied concentration of 100 μM; also recorded: an increase in the number of dead and apoptotic cells was observed at 100 μM
6 | CCN(CC)CCOc1ccc(-c2nc3ccc(F)cc3[nH]2)cc1F [Compound 26, N,N-Diethyl-2-(2-fluoro-4-(6-fluoro-1H-benzo[d]imidazol-2-yl)phenoxy)ethan-1-amine] | 51.5 ± 0.1 | 35.4 ± 2.7 | 49.5 ± 0.4 | 35.9 ± 1.3 | 33.8 ± 3.3 | 19.1 ± 1.8 | > 256 | > 256 | > 256 | > 256 | – | – | scored best in the binding assay | – | – | –
7 | Fc1ccc2nc(-c3ccc(OCc4cn(CCN5CCOCC5)nn4)cc3)[nH]c2c1 [Compound 30, 4-(2-(4-((4-(6-Fluoro-1H-benzo[d]imidazol-2-yl)phenoxy)methyl)-1H-1,2,3-triazol-1-yl)ethyl)morpholine] | > 100 | 58.8 ± 1.9 | > 100 | 46.9 ± 4.4 | ≥ 60.6 | > 100 | > 256 | > 256 | > 256 | > 256 | – | – | – | – | – | –

Now from value to compound, other results behind:

Row | IC50 [1] [µM] | IC50 [2] [µM] | IC50 [3] [µM] | IC50 [4] [µM] | IC50 [5] [µM] | IC50 [6] [µM] | MIC [7] [µg/mL] | MIC [8] [µg/mL] | MIC [9] [µg/mL] | MIC [10] [µg/mL] | IC50 [11] [µM] | MIC E. faecalis [12] [µg/mL] | DNA intercalation (acridine orange displacement, fluorescence polarization) (salmon sperm DNA) | IC50 [13] [µM] | SMILES | Impact on viability of normal PBMC (MTS) (PBMC from healthy donors; 100 to 0.006 μM) | Dead and apoptotic PBMC (propidium iodide, caspase 3/7, IncuCyte) (PBMC from healthy donors)
8 | > 100 | > 100 | > 100 | > 100 | > 100 | > 100 | – | – | – | – | – | – | exhibit clear intercalating properties | – | O=C(COc1ccc(-c2nc3ccccc3[nH]2)cc1F)N1CCOCC1 [Compound 22, 2-(4-(1H-Benzo[d]imidazol-2-yl)-2-fluorophenoxy)-1-morpholinoethan-1-one] | – | –
9 | > 100 | > 100 | > 100 | > 100 | > 100 | > 100 | > 256 | > 256 | > 256 | > 256 | – | – | – | ≥ 80.5 | Fc1cc(-c2nc3ccc(Cl)cc3[nH]2)ccc1OCCN1CCOCC1 [Compound 24, 4-(2-(4-(6-Chloro-1H-benzo[d]imidazol-2-yl)-2-fluorophenoxy)ethyl)morpholine] | – | –
10 | > 100 | > 100 | > 100 | > 100 | > 100 | > 100 | > 256 | > 256 | > 256 | > 256 | – | – | – | ≥ 64.8 | O=C(COc1ccc(-c2nc3ccc(Cl)cc3[nH]2)cc1F)N1CCOCC1 [Compound 25, 2-(4-(6-Chloro-1H-benzo[d]imidazol-2-yl)-2-fluorophenoxy)-1-morpholinoethan-1-one] | – | –
11 | > 100 | > 100 | > 100 | > 100 | > 100 | > 100 | > 256 | > 256 | > 256 | > 256 | – | – | exhibit clear intercalating properties | – | O=C(COc1ccc(-c2nc3ccc(F)cc3[nH]2)cc1F)N1CCOCC1 [Compound 27, 2-(2-Fluoro-4-(6-fluoro-1H-benzo[d]imidazol-2-yl)phenoxy)-1-morpholinoethan-1-one] | – | –
12 | > 100 | > 100 | > 100 | > 100 | ≥ 98.1 | > 100 | > 256 | > 256 | > 256 | > 256 | – | – | – | – | Clc1ccc2nc(-c3ccc(OCc4cn(CCN5CCOCC5)nn4)cc3)[nH]c2c1 [Compound 29, 4-(2-(4-((4-(6-Chloro-1H-benzo[d]imidazol-2-yl)phenoxy)methyl)-1H-1,2,3-triazol-1-yl)ethyl)morpholine] | – | –
13 | > 100 | 40.6 ± 2.5 | > 100 | > 100 | 66.1 ± 4 | 73 ± 3 | > 256 | > 256 | > 256 | > 256 | – | – | – | – | Fc1cc(-c2nc3ccccc3[nH]2)ccc1OCc1cn(CCN2CCOCC2)nn1 [Compound 31, 4-(2-(4-((4-(1H-Benzo[d]imidazol-2-yl)-2-fluorophenoxy)methyl)-1H-1,2,3-triazol-1-yl)ethyl)morpholine] | – | –
14 | > 100 | 54.9 ± 5.1 | > 100 | > 100 | > 100 | > 100 | > 256 | > 256 | > 256 | > 256 | – | – | – | – | Fc1cc(-c2nc3ccc(Cl)cc3[nH]2)ccc1OCc1cn(CCN2CCOCC2)nn1 [Compound 32, 4-(2-(4-((4-(6-Chloro-1H-benzo[d]imidazol-2-yl)-2-fluorophenoxy)methyl)-1H-1,2,3-triazol-1-yl)ethyl)morpholine] | – | –
15 | > 100 | 47 ± 4.3 | > 100 | > 100 | 65.1 ± 2.8 | 29.6 ± 1.9 | > 256 | > 256 | > 256 | > 256 | – | – | – | – | Fc1ccc2nc(-c3ccc(OCc4cn(CCN5CCOCC5)nn4)c(F)c3)[nH]c2c1 [Compound 33, 4-(2-(4-((2-Fluoro-4-(6-fluoro-1H-benzo[d]imidazol-2-yl)phenoxy)methyl)-1H-1,2,3-triazol-1-yl)ethyl)morpholine] | – | –
